The target of test [1] is 5-hydroxytryptamine receptor 1B (Rattus norvegicus, UniProt P28564). Briefly: Binding affinity against 5-hydroxytryptamine 1B receptor in membranes of Rat cerebral cortex. The format is tissue-based. In short, it runs like this: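 Rat cerebral cortical membranes labelled with [125I]iodocyanopindolol in the presence of 60 μM isoproterenol to block β-adrenoceptor binding. Nonspecific binding was defined with 10 μM 5-HT.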

In test [2] the target is T1, 5-hydroxytryptamine receptor 2C (Rattus norvegicus, UniProt P08909).
T1 sequence (P08909 whole entry): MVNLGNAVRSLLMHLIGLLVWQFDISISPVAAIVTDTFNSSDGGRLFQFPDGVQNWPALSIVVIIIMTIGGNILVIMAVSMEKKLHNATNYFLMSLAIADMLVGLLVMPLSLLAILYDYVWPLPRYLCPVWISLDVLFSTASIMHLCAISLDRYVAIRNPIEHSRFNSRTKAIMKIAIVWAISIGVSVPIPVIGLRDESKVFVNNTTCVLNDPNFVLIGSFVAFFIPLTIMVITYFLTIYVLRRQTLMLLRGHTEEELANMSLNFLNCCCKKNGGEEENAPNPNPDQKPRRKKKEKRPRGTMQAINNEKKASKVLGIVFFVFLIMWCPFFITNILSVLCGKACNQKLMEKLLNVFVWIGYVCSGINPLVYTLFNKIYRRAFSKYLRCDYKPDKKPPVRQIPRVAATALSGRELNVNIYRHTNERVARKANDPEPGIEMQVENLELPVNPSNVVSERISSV
The experiment in a line: Binding affinity against 5-hydroxytryptamine 2C receptor from rat cortex using [3H]mesulergine as the radioligand. The format is tissue-based. In short, it runs like this: (§1)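 Binding by the Johansson et al. method. 5-HT2A used [3H]ketanserin and 5-HT2C used [3H]mesulergine, both on rat cortex. 5-HT6 and 5-HT7 used [3H]-5-HT on CHO cell membranes expressing the rat receptors.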

Test [3] deals with 5-hydroxytryptamine receptor 2A (Rattus norvegicus, UniProt P14842). The experiment in a line: Binding affinity against 5-hydroxytryptamine 2A receptor from rat cortex using [3H]ketanserin as the radioligand. A digest of the protocol:
as §1

Test [4] has as its target T2, Adrenergic receptor alpha-2 (Rattus norvegicus, UniProt P22086+P19328+P22909).
T2 sequence (P22086 whole entry): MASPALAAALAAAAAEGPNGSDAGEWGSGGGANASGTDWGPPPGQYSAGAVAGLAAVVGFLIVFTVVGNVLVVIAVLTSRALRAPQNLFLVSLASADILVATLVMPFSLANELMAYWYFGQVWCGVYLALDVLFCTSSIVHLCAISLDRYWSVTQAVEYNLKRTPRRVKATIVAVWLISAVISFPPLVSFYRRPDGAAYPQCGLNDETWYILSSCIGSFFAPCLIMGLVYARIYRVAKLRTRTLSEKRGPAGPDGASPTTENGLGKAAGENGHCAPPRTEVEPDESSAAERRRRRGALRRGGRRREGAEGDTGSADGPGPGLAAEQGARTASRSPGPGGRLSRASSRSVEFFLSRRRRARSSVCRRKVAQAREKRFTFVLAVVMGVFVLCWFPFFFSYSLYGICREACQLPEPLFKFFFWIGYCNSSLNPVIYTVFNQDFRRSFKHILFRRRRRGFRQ
T2 sequence (P19328 whole entry): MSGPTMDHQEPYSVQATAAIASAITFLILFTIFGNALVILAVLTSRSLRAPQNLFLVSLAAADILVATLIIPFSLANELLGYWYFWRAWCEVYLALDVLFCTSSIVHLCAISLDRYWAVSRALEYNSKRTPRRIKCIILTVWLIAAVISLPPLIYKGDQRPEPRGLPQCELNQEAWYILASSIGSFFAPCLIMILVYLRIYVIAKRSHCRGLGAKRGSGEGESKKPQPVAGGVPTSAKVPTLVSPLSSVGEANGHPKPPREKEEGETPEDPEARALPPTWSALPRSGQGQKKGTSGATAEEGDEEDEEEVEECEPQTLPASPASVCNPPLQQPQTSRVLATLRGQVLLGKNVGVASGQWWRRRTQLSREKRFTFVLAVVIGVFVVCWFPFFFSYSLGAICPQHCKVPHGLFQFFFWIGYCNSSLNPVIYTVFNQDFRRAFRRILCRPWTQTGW
T2 sequence (P22909 whole entry): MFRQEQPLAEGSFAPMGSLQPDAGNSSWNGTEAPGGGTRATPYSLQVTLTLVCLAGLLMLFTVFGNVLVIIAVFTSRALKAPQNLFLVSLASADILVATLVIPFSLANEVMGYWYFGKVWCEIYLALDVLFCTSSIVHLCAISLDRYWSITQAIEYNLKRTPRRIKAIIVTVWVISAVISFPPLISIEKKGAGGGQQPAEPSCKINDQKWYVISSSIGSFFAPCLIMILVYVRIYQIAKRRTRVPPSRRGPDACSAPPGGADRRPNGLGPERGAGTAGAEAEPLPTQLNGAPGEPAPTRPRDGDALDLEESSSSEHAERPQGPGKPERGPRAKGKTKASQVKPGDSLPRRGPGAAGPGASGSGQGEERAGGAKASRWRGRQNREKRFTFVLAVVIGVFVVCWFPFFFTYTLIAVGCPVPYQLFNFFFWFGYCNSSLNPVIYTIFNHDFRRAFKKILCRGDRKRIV
The experiment in a line: Binding affinity against Alpha-2 adrenergic receptor in rat cortex using [3H]RX-821002 as the radioligand. The format is tissue-based, Brain. A digest of the protocol:
(§2)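 Binding by the Jackson et al. method. 5-HT1A used [3H]OH-DPAT on rat hippocampus. α1 used [3H]prazosin, α2 [3H]RX821002 and β [3H]dihydroalprenolol, all on rat cortex. D1 used [3H]SCH-23390 on rat striatum. D2 used [3H]raclopride on LtkhD2A cell membranes.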

The next test addresses Adrenergic receptor beta (Rattus norvegicus, UniProt P18090+P10608+P26255). The experiment in a line: Binding affinity against Beta adrenergic receptor in rat cortex using [3H]dihydroalprenolol as the radioligand. In short, it runs like this: as §2
The target of the next test is D(2) dopamine receptor (Homo sapiens, UniProt P14416). Briefly: Binding affinity against Dopamine receptor D2 from cell LtkhD2A membranes using [3H]raclopride as the radioligand. A digest of the protocol:
as §2

Another test addresses D(1A) dopamine receptor (Rattus norvegicus, UniProt P18901). Briefly: Binding affinity against Dopamine receptor D1 in rat striatum using [3H]-SCH- 23390 as the radioligand. The format is tissue-based. A digest of the protocol: as §2
The target of test [5] is Sigma non-opioid intracellular receptor 1 (Rattus norvegicus, UniProt Q9R0C9). The experiment in a line: Binding affinity against sigma receptor from rat whole brains using [3H]DTG as the radioligand. In short, it runs like this:
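Whole rat brain membranes labelled with [3H]DTG (N,N-di(o-tolyl)guanidine), following Ross.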

5-hydroxytryptamine receptor 2A, sequence (P14842 whole entry): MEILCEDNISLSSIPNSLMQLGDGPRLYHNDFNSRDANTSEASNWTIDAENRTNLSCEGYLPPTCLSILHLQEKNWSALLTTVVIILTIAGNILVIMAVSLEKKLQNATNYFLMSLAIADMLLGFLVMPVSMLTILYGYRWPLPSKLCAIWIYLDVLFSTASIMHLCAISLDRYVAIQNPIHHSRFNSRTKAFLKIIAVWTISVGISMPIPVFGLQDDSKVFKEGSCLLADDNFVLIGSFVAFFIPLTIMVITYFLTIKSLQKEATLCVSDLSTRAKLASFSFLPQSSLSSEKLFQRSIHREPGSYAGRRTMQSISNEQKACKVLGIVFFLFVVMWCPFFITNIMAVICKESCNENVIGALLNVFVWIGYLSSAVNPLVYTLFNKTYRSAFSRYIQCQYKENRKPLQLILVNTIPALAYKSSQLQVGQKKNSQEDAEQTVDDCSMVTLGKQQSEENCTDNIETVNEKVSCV
D(1A) dopamine receptor, sequence (P18901 whole entry): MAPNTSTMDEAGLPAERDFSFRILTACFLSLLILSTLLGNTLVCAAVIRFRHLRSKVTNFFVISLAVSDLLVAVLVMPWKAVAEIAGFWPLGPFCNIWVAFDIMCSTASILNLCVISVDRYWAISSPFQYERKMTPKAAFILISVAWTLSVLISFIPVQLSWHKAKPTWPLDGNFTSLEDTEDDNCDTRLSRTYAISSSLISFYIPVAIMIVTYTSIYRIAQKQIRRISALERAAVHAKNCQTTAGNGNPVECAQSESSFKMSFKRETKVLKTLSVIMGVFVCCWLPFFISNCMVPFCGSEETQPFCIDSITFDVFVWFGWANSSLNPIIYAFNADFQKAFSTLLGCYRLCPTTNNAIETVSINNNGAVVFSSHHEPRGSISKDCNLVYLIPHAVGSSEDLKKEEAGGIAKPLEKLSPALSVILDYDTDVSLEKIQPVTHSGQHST
D(2) dopamine receptor, sequence (P14416 whole entry): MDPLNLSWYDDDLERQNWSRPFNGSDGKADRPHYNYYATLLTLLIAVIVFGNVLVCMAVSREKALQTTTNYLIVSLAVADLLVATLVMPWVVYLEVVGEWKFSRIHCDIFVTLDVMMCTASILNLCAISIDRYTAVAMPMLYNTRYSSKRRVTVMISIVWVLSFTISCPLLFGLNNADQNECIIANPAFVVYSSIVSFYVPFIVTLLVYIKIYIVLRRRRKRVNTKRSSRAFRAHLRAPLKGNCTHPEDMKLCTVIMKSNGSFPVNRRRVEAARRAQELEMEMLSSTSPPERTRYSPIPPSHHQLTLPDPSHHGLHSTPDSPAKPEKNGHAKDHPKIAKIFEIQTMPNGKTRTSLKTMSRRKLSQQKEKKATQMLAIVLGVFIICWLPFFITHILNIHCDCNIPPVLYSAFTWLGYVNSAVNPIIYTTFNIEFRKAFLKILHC
5-hydroxytryptamine receptor 1B, sequence (P28564 whole entry): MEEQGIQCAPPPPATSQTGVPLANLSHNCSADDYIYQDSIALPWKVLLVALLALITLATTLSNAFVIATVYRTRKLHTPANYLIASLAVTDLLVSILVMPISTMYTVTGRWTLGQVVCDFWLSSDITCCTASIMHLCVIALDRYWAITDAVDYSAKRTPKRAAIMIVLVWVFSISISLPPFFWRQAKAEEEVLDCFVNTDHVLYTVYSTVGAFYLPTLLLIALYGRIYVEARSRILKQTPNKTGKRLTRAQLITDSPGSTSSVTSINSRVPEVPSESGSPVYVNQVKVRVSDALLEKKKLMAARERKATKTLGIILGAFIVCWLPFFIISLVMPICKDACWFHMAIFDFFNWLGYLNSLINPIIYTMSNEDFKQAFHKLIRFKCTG
Sigma non-opioid intracellular receptor 1, sequence (Q9R0C9 whole entry): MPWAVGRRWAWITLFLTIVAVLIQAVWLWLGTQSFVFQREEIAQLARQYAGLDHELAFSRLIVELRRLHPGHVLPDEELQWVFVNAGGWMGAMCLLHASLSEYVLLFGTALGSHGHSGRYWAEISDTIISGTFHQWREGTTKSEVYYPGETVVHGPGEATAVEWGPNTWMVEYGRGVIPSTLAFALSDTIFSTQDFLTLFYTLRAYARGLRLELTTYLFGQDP

Consider `C1=C(CN2CCOCC2)COc2c1cccc2OC[C@@H]1CNCCO1.Cl`, for which the Ki in test [1] was 0.275 µM; in test [2], over 10 µM; in test [3] it was over 10 µM; in test [4] it was over 10 µM; on Adrenergic receptor beta, 10 µM; on D(2) dopamine receptor, over 10 µM. In addition, the Ki (at D(1A) dopamine receptor; in test [5]) was over 10 µM each time.
As for `C1=C(CN2CCOCC2)COc2c1cccc2OC[C@H]1CNCCO1.CS(=O)(=O)O`, the inhibition constant (Ki) in test [1] is 0.047 µM; in test [2] it was over 10 µM; in test [3], over 10 µM; in test [4] it was over 10 µM; on Adrenergic receptor beta, over 10 µM; at D(2) dopamine receptor, over 10 µM. Also, the Ki (at D(1A) dopamine receptor; in test [5]) was over 10 µM in each case.

The term Ki denotes the dissociation constant of the complex between target and ligand, obtained from inhibition or displacement.

Values taken from ChEMBL document CHEMBL1131235, “(R)-(+)-2-[[[3-(Morpholinomethyl)-2H-chromen-8-yl]oxy]methyl] morpholine methanesulfonate: a new selective rat 5-hydroxytryptamine1B receptor antagonist” (J Med Chem, 1998).
